Assay results as given in paper PMC5976253 (Journal of medicinal chemistry, 2018).
Entries after “also recorded” stand apart in the source; their conditions may differ.

Assays:
rat UT-B = target: T1, rat UT-B (Rattus norvegicus, UniProt P97689); experiment: UT-B inhibition, erythrocyte lysis assay; assay type: cell-based
T1 sequence (P97689 1-384): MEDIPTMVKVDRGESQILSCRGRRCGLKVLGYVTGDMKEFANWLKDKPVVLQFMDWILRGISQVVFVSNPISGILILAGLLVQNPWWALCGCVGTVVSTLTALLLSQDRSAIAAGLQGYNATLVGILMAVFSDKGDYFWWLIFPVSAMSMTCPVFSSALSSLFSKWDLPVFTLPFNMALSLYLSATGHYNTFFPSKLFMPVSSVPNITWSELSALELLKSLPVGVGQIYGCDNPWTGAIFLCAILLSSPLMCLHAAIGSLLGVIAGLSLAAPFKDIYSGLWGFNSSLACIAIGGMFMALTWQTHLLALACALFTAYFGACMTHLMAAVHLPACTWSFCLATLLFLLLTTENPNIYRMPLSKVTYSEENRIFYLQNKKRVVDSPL
Summary of the method: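 Rat whole blood was diluted to ~1.5% hematocrit in PBS with 1.25 M acetamide and 5 mM glucose, then incubated 15 min with test compound. Suspension was added rapidly to wells and mixed vigorously, and lysis was read as absorbance at 710 nm. Controls were isosmolar buffer (nonlysed) and 0.7 mM phloretin (lysed), with % lysis normalized between them; mean ± SEM, n = 3.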

rat UT-A1 = target: T2, rat UT-A1 (Rattus norvegicus, UniProt Q62668); assay type: cell-based
T2 sequence (Q62668 1-929): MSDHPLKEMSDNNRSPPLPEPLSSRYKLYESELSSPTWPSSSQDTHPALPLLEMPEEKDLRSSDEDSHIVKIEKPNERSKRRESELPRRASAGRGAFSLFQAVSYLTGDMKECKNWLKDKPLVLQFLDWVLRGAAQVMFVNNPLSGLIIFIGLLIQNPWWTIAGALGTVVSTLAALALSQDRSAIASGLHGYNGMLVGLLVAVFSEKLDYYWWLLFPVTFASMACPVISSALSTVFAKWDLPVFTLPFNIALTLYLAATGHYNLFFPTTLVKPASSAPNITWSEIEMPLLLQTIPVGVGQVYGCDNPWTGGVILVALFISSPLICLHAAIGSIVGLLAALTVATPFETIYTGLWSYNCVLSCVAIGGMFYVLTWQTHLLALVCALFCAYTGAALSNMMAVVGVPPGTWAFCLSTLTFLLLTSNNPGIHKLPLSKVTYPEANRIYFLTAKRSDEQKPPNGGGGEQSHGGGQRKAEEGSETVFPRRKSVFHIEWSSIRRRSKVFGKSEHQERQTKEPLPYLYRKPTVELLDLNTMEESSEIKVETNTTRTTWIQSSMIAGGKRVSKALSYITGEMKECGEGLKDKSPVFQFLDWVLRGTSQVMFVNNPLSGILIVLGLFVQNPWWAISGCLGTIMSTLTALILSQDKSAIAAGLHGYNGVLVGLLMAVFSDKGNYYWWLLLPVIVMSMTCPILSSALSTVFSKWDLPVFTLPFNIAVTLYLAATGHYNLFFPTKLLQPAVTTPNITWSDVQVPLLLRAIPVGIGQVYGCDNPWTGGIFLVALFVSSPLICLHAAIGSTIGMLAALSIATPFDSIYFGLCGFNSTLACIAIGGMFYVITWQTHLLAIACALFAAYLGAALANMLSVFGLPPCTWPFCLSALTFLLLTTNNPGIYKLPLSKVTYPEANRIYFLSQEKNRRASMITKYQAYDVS
Summary of the method: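 MDCK cells co-expressing rat UT-A1, AQP1 and YFP were used, selecting a clone with bright YFP and relatively low AQP1. Urea transport was read by plate-reader fluorescence, referenced to DMSO (0%) and phloretin (100%). Concentration–inhibition data are mean ± SEM, n = 3. For reversibility, cells were preincubated with 0.5 µM compound and PBS-washed before assay. For kinetics, 0.5 µM was added at varied times before assay. Urea gradients were 200, 400 and 800 mM.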

Rat pharmacokinetics = assay type: in vivo; settings: 4 mg/kg intravenous
Summary of the method: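 Tail-vein blood was taken at 15, 30, 60, 120 and 180 min, serum separated, and urine collected in metabolic cages for 3 h; samples were stored at −20 °C. LC/MS (ESI positive) quantified compound against standards spiked into control rat urine and plasma.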

rats = experiment: Diuretic studies in rats; assay type: in vivo; settings: rat, 4 mg/kg intravenous, compared with pretreatment
Summary of the method: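 Male Wistar rats (250–300 g), acclimated individually in metabolic cages for 3 days (6 h/day), with food and water ad libitum. Spontaneously voided urine was collected for 3 h. Test compound or vehicle was then given IV via catheter at 4 mg/kg in saline with 20% dimethylacetamide and 1.28 mg/mL NaOH, and urine was collected for a further 3 h. Read-outs were volume and freezing-point osmolality; mean ± SEM, n = 4; paired t-test versus −3 to 0 h.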

Row | Compound | UT-B inhibition (in words) (rat UT-B) | UT-A1 inhibition (in words) (rat UT-A1) | further results
1 | COc1ccc(Cl)cc1S(=O)(=O)Nc1ccc(Oc2nc3ccccc3n3cnnc23)cc1 [8aa, N-(4-([1,2,4]Triazolo[4,3-a]quinoxalin-4-yloxy)-phenyl)-5-chloro-2-methoxybenzenesulfonamide] | modest activity | – | –
2 | COc1ccc(Cl)c(S(=O)(=O)Nc2ccc(Oc3nc4ccccc4n4cnnc34)cc2)c1 [8ag] | – | inactive | –
3 | O=C(Nc1ccon1)c1cc(-c2ccccc2)nc2ccccc12 [compound 3] | little UT-B inhibition | – | –
4 | COc1ccc(Cl)cc1S(=O)(=O)Nc1ccc(Oc2nc3cc(Cl)c(Cl)cc3n3cnnc23)cc1 [8bi] | – | inactive | –
5 | COc1ccc(Cl)c(S(=O)(=O)Nc2ccc(Nc3nc4ccccc4n4cnnc34)cc2)c1 [8am] | – | inactive | –
6 | CCCc1nnc2c(Oc3ccc(NS(=O)(=O)c4cc(Cl)ccc4OC)cc3)nc3cc(F)c(F)cc3n12 [8bl] | – | – | serum concentration (Rat pharmacokinetics; for 3 h): greater than 2 µM; urine concentration (Rat pharmacokinetics; urine collected for 3 h): 6 to 8 µM; 3 h urine volume (rats): marked diuresis; also recorded: significantly increased; urine osmolality (rats): reduced urinary osmolality
7 | CCCc1nnc2c(Oc3ccc(NS(=O)(=O)c4cc(Cl)ccc4OC)cc3)nc3ccccc3n12 [8ay] | – | – | Reversibility of UT-A1 inhibition (rat UT-A1; 0.5 µM for 15 min followed by washing): fully reversed; half-time for UT-A1 inhibition (rat UT-A1; after addition of 0.5 µM compound): ~ 2 min; IC50 for UT-A1 at different urea concentration gradients (inhibition mechanism) (rat UT-A1; urea 200, 400 and 800 mM): similar
8 | COc1ccc(-c2cccc(-c3ccn(Cc4csc(C)n4)n3)c2)nn1 [compound 2] | little UT-B inhibition | – | –
9 | CC(=O)Nc1ccc(-c2noc(C3CCCN(C(=O)c4ccccc4F)C3)n2)cc1 (stereo not shown) [compound 1] | little UT-B inhibition | – | –
10 | COC(=O)c1sc2nc3c(cc2c1N)CN(Cc1ccccc1)CC3 [compound 4] | – | low potency | –
11 | COc1ccc(Cl)cc1S(=O)(=O)Nc1ccc(Oc2nc3ccccc3n3c(C)nnc23)cc1 [8an] | – | inactive | –
